Reference: the M2OR odorant receptor database

Key:
Details in all cases: stereoisomer not certain
[1] = biological target: T1, UniProt Q8VG27
T1 sequence (whole entry): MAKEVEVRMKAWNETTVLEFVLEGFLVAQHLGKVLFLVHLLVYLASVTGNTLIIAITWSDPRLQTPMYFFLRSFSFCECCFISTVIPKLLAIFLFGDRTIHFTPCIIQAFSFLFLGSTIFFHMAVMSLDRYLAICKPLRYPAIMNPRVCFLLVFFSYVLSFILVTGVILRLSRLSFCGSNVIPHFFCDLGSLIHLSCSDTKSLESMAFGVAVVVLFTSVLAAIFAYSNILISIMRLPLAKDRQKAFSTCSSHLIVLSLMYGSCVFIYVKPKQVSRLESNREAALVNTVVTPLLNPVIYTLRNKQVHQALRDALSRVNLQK
In short: (§1)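 Assay methods differ from source to source, frequently being transient luciferase assays in mammalian cell lines. For each receptor–molecule pair, the label responsive (active) applies when the original authors judged the measured signal statistically different from baseline, and non-responsive (inactive) applies otherwise.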

[2] = biological target: T2, UniProt Q8VG53
T2 sequence (whole entry): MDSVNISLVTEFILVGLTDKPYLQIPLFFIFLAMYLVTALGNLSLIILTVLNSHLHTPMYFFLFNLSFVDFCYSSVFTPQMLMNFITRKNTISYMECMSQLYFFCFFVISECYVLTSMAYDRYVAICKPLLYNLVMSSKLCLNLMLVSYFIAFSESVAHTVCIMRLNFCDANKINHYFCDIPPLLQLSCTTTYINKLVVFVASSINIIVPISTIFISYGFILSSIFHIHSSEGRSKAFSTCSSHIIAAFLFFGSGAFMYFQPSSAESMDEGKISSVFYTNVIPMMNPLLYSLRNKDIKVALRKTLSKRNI
In short: as §1

[3] = biological target: T3, UniProt Q8VG64
T3 sequence (whole entry): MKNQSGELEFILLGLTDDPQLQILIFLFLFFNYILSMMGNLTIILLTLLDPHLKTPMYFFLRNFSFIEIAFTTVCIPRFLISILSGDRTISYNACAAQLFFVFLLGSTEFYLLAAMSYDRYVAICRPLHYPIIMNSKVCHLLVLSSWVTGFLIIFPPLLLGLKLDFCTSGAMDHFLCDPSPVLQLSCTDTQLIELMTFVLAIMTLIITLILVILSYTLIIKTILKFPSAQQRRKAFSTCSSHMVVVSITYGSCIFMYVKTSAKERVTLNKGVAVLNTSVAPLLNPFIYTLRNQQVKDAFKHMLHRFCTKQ
In short: as §1

[4] = biological target: T4, UniProt Q8VGB9
T4 sequence (whole entry): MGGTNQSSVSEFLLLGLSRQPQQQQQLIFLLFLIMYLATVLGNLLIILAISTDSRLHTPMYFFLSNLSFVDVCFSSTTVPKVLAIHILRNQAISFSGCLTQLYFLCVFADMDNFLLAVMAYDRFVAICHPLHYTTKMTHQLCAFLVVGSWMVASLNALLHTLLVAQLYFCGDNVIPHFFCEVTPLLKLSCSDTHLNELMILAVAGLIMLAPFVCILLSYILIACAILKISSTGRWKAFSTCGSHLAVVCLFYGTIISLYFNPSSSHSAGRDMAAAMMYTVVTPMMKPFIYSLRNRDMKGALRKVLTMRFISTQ
In short: as §1

[5] = biological target: T5, UniProt Q8VGC6
T5 sequence (whole entry): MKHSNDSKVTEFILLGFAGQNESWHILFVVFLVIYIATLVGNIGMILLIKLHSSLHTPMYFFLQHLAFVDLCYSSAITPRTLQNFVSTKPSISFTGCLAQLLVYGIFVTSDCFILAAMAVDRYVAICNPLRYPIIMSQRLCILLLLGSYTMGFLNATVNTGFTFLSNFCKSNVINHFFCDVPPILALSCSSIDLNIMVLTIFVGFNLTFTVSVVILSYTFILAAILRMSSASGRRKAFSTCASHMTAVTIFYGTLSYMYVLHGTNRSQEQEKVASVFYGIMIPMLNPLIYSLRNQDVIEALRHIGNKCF
In short: as §1

[6] = biological target: T6, UniProt Q8VGJ3
T6 sequence (whole entry): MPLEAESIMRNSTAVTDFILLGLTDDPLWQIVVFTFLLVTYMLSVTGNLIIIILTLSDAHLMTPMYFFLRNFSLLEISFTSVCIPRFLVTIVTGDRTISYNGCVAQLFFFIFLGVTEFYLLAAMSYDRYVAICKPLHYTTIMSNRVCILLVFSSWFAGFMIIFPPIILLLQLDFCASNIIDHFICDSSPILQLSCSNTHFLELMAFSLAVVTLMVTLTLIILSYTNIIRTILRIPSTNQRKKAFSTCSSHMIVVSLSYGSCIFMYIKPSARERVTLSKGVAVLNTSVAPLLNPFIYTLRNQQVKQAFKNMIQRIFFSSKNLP
In short: as §1

[7] = biological target: T7, UniProt Q8VGL0
T7 sequence (whole entry): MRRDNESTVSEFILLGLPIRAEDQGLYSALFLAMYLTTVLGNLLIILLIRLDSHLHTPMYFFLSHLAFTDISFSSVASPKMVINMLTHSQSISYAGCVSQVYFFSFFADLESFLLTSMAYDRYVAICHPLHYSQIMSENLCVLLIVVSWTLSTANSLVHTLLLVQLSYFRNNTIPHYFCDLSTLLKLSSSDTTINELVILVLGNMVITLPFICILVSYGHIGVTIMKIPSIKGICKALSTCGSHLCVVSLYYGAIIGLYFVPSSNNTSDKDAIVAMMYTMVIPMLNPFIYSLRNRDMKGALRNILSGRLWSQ
In short: as §1

Measured: odorant receptor agonist call

Cc1ccc(OC(=O)C(C)C)cc1
inactive: all assays above

CNc1ccccc1C(=O)OC
inactive: all assays above

COC(OC)c1ccccc1
inactive: all assays above

CCCCCCC=CC=O
inactive: all assays above
